Measurements as given in ChEMBL document CHEMBL4359929, “Piperidine and piperazine inhibitors of fatty acid amide hydrolase targeting excitotoxic pathology” (Bioorg Med Chem, 2019).
The source made the active and inactive calls. The calls are words filed in the database; no cut-off is given here.

Tests used:
Assay type in all cases: tissue-based
[1] = target: T1, Fatty-acid amide hydrolase 1 (Rattus norvegicus) (UniProt P97612); experiment: Inhibition of FAAH in rat brain at 10 uM incubated for 30 mins followed by incubation with FP-Rh probe for 45 mins by ABPP assay
T1 sequence (whole entry): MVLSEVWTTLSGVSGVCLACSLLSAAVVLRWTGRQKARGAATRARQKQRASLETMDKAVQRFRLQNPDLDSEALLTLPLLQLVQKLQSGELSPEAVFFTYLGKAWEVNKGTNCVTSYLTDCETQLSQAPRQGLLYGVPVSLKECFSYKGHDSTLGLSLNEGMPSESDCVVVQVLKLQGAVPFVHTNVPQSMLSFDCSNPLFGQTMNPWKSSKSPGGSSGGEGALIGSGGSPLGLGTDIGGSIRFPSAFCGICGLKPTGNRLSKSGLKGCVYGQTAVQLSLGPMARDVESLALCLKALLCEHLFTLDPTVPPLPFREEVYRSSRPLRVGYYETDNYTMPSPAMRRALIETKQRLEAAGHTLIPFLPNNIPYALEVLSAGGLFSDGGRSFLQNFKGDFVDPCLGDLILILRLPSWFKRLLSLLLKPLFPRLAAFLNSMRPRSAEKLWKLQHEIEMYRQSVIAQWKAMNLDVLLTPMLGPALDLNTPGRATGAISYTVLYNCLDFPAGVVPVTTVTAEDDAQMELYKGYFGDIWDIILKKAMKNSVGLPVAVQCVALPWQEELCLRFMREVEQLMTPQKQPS
Method in brief: (§1)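 Gel-based competitive ABPP on rat brain membrane homogenates (10 mg/mL protein). Compound at 1 and 10 μM or DMSO for 30 min at room temperature, then 10 μM rhodamine-tagged fluorophosphonate probe for 45 min at room temperature. FAAH was run with a reference FAAH inhibitor at 10 μM as positive control. Serine hydrolase labelling read by in-gel fluorescence.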

[2] = target: T2, Monoglyceride lipase (Rattus norvegicus) (UniProt Q8R431); experiment: Inhibition of MGL in rat brain at 10 uM incubated for 30 mins followed by incubation with FP-Rh probe for 45 mins by ABPP assay; method in brief: as §1
T2 sequence (whole entry): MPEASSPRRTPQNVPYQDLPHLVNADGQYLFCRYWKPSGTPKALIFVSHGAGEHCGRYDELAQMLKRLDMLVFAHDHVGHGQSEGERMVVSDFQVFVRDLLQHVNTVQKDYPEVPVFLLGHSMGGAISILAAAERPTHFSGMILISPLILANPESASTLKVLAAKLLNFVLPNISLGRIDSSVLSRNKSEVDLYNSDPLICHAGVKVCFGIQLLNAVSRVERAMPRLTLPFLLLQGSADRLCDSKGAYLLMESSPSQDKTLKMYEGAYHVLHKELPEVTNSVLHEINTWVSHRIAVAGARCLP

[3] = target: T3, Monoacylglycerol lipase ABHD6 (Rattus norvegicus) (UniProt Q5XI64); experiment: Inhibition of ABHD6 in rat brain at 10 uM incubated for 30 mins followed by incubation with FP-Rh probe for 45 mins by ABPP assay; method in brief: as §1
T3 sequence (whole entry): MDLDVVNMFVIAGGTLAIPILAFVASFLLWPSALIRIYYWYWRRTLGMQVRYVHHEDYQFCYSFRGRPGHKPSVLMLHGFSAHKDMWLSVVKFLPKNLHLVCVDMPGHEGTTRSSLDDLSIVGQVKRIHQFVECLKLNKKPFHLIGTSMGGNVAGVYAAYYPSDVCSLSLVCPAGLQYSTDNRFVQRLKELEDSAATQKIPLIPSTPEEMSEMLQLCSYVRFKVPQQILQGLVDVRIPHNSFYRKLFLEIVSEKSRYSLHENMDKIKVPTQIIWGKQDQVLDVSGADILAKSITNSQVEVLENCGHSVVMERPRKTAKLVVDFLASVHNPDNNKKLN

SMILES: O=C(Nc1cccnn1)N1CCC(=Cc2cccc(Oc3ccc(C(F)(F)F)cn3)c2)CC1
- inhibition [1]: Active
- inhibition [2]: inactive
- inhibition [3]: inactive
